Molecules are shown by their SMILES. Active and inactive are the calls of the source. The calls are words filed in the database; no cut-off is given here. Some results are limits rather than exact numbers.

Test [1] concerns the target T1, Free fatty acid receptor 1 (Homo sapiens, UniProt O14842). Description: Activity at FFAR1 expressed in HEK-EM293 cells assessed as calcium influx relative to GW-9508 by FLIPR assay. In kind it is functional, cell-based. Set-up: concentration or dose not given beside the values. The conditions noted are these: HEK293.
Test [2] has as its target T1, Free fatty acid receptor 1. Description: Agonist activity at FFAR1 expressed in HEK-EM293 cells assessed as calcium influx by FLIPR assay. The class given is functional, cell-based, HEK293. The conditions noted are these: for Activity: HEK293.
Test [3] is described as follows: Antagonist activity at TRH receptor 1 expressed in HEK-EM293 cells assessed as inhibition of thyrotropin-releasing hormone-stimulated calcium influx at 30 uM by FLIPR assay. In kind it is functional. The conditions noted are these: HEK293. The procedure, abridged:
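HEK-EM 293 cells stably expressing TRH-R1, grown with 200 µg/mL hygromycin and loaded with Calcium4. Pre-incubated with compound, up to 30 µM, then stimulated with TRH. Inhibition of the FLIPR calcium response measured.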

Test [4] addresses T1, Free fatty acid receptor 1. As to the kind of experiment: Antagonist activity at FFAR1 expressed in HEK-EM293 cells assessed as linoleic acid-stimulated calcium influx after 30 mins by FLIPR assay. In kind it is functional, cell-based. The conditions noted are these: HEK293.
The target in test [5] is T1, Free fatty acid receptor 1. Description: Antagonist activity at FFAR1 expressed in HEK-EM293 cells assessed as inhibition calcium influx by FLIPR assay. In kind it is functional, cell-based, HEK293.
The target of test [6] is T1, Free fatty acid receptor 1. Description: Activity at FFAR1 expressed in HEK-EM293 cells assessed as calcium influx by FLIPR assay. The class given is functional, cell-based, HEK293.
For test [7], the target named is Free fatty acid receptor 1 (Homo sapiens, UniProt O14842, N244A). As to the kind of experiment: Activity at FFAR1 N244A mutant expressed in HEK-EM293 cells assessed as calcium influx by FLIPR assay. In kind it is functional, cell-based, HEK293. In a few lines: (§1)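 Mutant or wild-type FFAR1 cDNA transiently transfected (lipofectamine LTX/PLUS) into HEK-EM 293 cells. Cells seeded at 60 000/well one day before, then loaded with Calcium4 dye in HEPES (20 mM)-buffered HBSS. Intracellular calcium flux read by FLIPR after agonist addition; EC50 from concentration-response curves.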
Free fatty acid receptor 1 (Homo sapiens, UniProt O14842, N244A), sequence (O14842 whole entry N244A): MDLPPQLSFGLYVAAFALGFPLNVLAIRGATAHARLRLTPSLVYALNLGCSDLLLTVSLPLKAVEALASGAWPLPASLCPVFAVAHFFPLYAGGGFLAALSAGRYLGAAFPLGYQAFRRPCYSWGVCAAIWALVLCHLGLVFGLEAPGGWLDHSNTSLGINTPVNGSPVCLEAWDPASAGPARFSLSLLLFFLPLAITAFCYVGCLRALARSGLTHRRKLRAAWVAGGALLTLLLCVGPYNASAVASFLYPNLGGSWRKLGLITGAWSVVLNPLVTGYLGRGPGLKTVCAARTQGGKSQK

Test [8] has as its target Free fatty acid receptor 1 (Homo sapiens, UniProt O14842, H86F). Description: Activity at FFAR1 H86F mutant expressed in HEK-EM293 cells assessed as calcium influx by FLIPR assay. The class given is functional, cell-based, HEK293. The procedure, abridged: as §1
Test [9] addresses Free fatty acid receptor 1 (Homo sapiens, UniProt O14842, R183A). As to the kind of experiment: Activity at FFAR1 R183A mutant expressed in HEK-EM293 cells assessed as calcium influx by FLIPR assay. The class given is functional, cell-based, HEK293. The procedure, abridged: as §1
The target in test [10] is Free fatty acid receptor 1 (Homo sapiens, UniProt O14842, L186F). As to the kind of experiment: Activity at FFAR1 L186F mutant expressed in HEK-EM293 cells assessed as calcium influx by FLIPR assay. The class given is functional, cell-based, HEK293. In a few lines:
as §1

For test [11], the target named is Free fatty acid receptor 1 (Homo sapiens, UniProt O14842, H137F). Description: Activity at FFAR1 H137F mutant expressed in HEK-EM293 cells assessed as calcium influx by FLIPR assay. The class given is functional, cell-based, HEK293. In a few lines: as §1
Free fatty acid receptor 1 (Homo sapiens, UniProt O14842, H137F), sequence (O14842 whole entry H137F): as the sequence (O14842 whole entry N244A) above, with H137F, A244N counted along it

T1 sequence (O14842 whole entry): as the sequence (O14842 whole entry N244A) above, with A244N counted along it
Free fatty acid receptor 1 (Homo sapiens, UniProt O14842, R183A), sequence (O14842 whole entry R183A): as the sequence (O14842 whole entry N244A) above, with R183A, A244N counted along it
Free fatty acid receptor 1 (Homo sapiens, UniProt O14842, L186F), sequence (O14842 whole entry L186F): as the sequence (O14842 whole entry N244A) above, with L186F, A244N counted along it
Free fatty acid receptor 1 (Homo sapiens, UniProt O14842, H86F), sequence (O14842 whole entry H86F): as the sequence (O14842 whole entry N244A) above, with H86F, A244N counted along it

In the case of `O=C(O)CCCN1C(=O)/C(=C\c2cccs2)SC1=S`, the Activity in test [1] was found to be 43%. Also, the 50% effective concentration (EC50) – broadly, the concentration that produces a half-maximal response – in test [2] was found to be 19 µM.

As for `COc1ccc(CNC(=O)[C@H](C)c2ccc([N+](=O)[O-])cc2)cc1`, in test [2], the outcome was inactive.

Take `O=C(Nc1ccc(OCc2ccccc2)cc1)c1cccc([N+](=O)[O-])c1`: in test [2], the result was inactive.

On to `O=C(NCc1cccc(Oc2ccccc2)c1)c1ccc([N+](=O)[O-])cc1`, for which, in test [3], the inhibition – broadly, the percentage by which the read-out fell short of the control – at 30 µM is 30%. For the same molecule, the result in test [4] was Active. Further, in test [5], the IC50 (in general, the point on the concentration scale where inhibition reaches its midpoint) is 2.8 µM.

With `O=C(O)CCN1C(=O)/C(=C\c2cccc3ccccc23)SC1=S`, the result in [2] was inactive.

For `O=C(O)CCCN1C(=O)/C(=C\c2ccc3c(c2)OCO3)SC1=S`, in [2], the outcome was Active.

On to `O=C(O)CCCCCN1C(=O)/C(=C\c2cccs2)SC1=S`, for which the EC50 in [6] is 6.6 µM; in test [7], more than 30 µM; in test [8], more than 10 µM; in test [9], more than 30 µM; in [10], 3.2 µM; in [2] it was 7.6 µM. Further, the EC50 in test [11] was found to be 7.8 µM. The Activity in [1] was 59%.

With `O=C(O)c1cccc(NCc2cccc(OCc3ccccc3)c2)c1`, the Activity in [1] is 52%. The EC50 in test [2] is 8.2 µM.

As to `O=C(c1ccccc1)c1ccc(NC(=O)c2ccccc2C(=O)O)cc1`, the result in [2] was inactive.

As to `COc1ccc(CNC(=O)/C=C\c2ccc([N+](=O)[O-])cc2)cc1`, the outcome in test [2] was inactive.

`C=CCOc1ccc(CNc2cccc(C(=O)O)c2)cc1`: in test [1], the Activity is 49%. Moreover, the 50% effective concentration (EC50) in [2] amounted to 14.5 µM.

As for `COC(=O)CSc1nnc(SCc2ccccc2)s1`, the Activity in test [1] worked out at 41%. Moreover, the EC50 in [2] was found to be 16.7 µM.

With `O=C(Nc1ccccc1)c1cccc(Oc2ccc([N+](=O)[O-])cc2)c1`, in test [5], the IC50 was found to be 5.3 µM.

In the case of `O=C(O)CCCN1C(=O)/C(=C\c2ccc(F)cc2)SC1=S`, the Activity in test [1] amounted to 26%. Moreover, in test [2], the 50% effective concentration (EC50) was found to be 22.6 µM.

On to `O=C(O)CCCCCN1C(=O)/C(=C\c2cccc3ccccc23)SC1=S`, for which the Activity in test [1] was determined as 100%. The EC50 in [2] worked out at 12.2 µM.

For `O=C(O)c1ccc(NC(=O)c2ccc(C(=O)c3ccccc3)cc2)cc1`, the Activity in [1] came to 56%. The EC50 in test [2] came to 16.1 µM.

Regarding `O=C(O)CCCN1C(=O)/C(=C\c2ccco2)SC1=S`, the Activity in test [1] was 44%. In addition, the EC50 in [2] worked out at 16.8 µM.

`O=C(O)CSc1nnc(SCc2cccc3ccccc23)s1`: the EC50 in test [6] was 1.8 µM; in [7], not below 100 µM; in test [8] it was not below 100 µM; in [9] it was not below 100 µM; in [10] it was 0.97 µM; in [2] it was 3.6 µM. Further, the EC50 in test [11] was 4.3 µM. Further, in [1], the Activity came to 100%.

For the molecule `O=C(O)CCN1C(=O)/C(=C\c2ccncc2)SC1=S`, in test [2], the result was inactive.

In the case of `COc1ccc(CSc2nnc(SCc3ccc(C(=O)O)cc3)s2)cc1`, the Activity in test [1] turned out to be 40%. In addition, the EC50 in test [2] worked out at 15.1 µM.

With `O=C(O)c1ccc(NCc2ccc3c(c2)OCO3)cc1`, in test [1], the Activity came to 50%. In addition, the concentration for a half-maximal effect (EC50) in test [2] amounted to 24.6 µM.

Turning to `O=C(O)CCN1C(=O)/C(=C\c2c[nH]c3ccccc23)SC1=S`, the result in test [2] was inactive.

The record behind these values is ChEMBL document CHEMBL1140737, “Discovery of novel agonists and antagonists of the free fatty acid receptor 1 (FFAR1) using virtual screening” (J Med Chem, 2008).
